Results on 6 compounds are retold here after ChEMBL document CHEMBL2177028, “Insights into the structural determinants required for high-affinity binding of chiral cyclopropane-containing ligands to α4β2-nicotinic acetylcholine receptors: an integrated approach to behaviorally active nicotinic ligands” (J Med Chem, 2012).

The nature of data set [1]: Displacement of [3H]epibatidine from rat alpha4beta2*-nAChRs after 4 hrs by scintillation counting. The method, boiled down:
(§1)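 [3H]epibatidine competition binding at heterologously expressed rat nAChR subtypes, run per the PDSP protocol. Native α4β2* receptors were prepared from rat forebrain. Ki values determined.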
(In general: In a radioligand displacement assay an active substance lowers the binding of a labelled ligand.)

The target of data set [2] is T1, Neuronal acetylcholine receptor; alpha4/beta2 (Homo sapiens, UniProt P17787+P43681). In words: Agonist activity at high sensitivity alpha4beta2-nAChR expressed in human SH-EP1 cells by 86Rb+ ion flux assay relative to carbamylcholine. The format is functional, cell-based. In short, it runs like this:
(§2)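 86Rb+ efflux through human α4β2-nAChR (mixed high- and low-sensitivity forms) heterologously expressed in SH-EP1 cells. Agonist efficacy expressed as percent of the response to a maximally efficacious concentration of the full agonist carbamylcholine, with high- and low-sensitivity α4β2 responses reported separately.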

The target of data set [3] is T1, Neuronal acetylcholine receptor; alpha4/beta2. In words: Agonist activity at high sensitivity and low sensitivity alpha4beta2-nAChR expressed in human SH-EP1 cells by 86Rb+ ion flux assay. Type of data set: functional, cell-based. In short, it runs like this: as §2
For data set [4], the target named is Neuronal acetylcholine receptor; alpha3/beta2 (Rattus norvegicus, UniProt P04757+P12390). In words: Displacement of [3H]epibatidine from rat alpha3beta2-nAChRs after 4 hrs by scintillation counting. Type of data set: protein-complex assay. The method, boiled down:
as §1

Data set [5] concerns the target T2, Acetylcholine receptor; alpha1/beta1/delta/gamma (Homo sapiens) (UniProt P02708+P07510+P11230+Q07001). In words: Agonist activity at high sensitivity and low sensitivity alpha1beta1gammadelta-nAChR expressed in human TE671/RD cells by 86Rb+ ion flux assay. Type of data set: functional, cell-based.
The test system of data set [6] is Mus musculus. In words: Antidepressant activity in mouse assessed as immobility time at 3 mg/kg, po after 30 mins by mouse forced swim test. The format is functional, organism-based. Further details: dose 3 mg/kg. The method, boiled down: (§3)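 Mouse forced swim test: mice placed in a beaker of water and time spent passively floating (immobility) recorded. Compounds given intraperitoneally or orally; sertraline 20 mg/kg served as positive control.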

The target of data set [7] is Neuronal acetylcholine receptor; alpha3/beta4 (Rattus norvegicus, UniProt P04757+P12392). In words: Displacement of [3H]epibatidine from rat alpha3beta4-nAChRs after 4 hrs by scintillation counting. Type of data set: protein-complex assay. The method, boiled down: as §1
Data set [8] in a line: Metabolic stability in mouse liver microsomes assessed as unchanged compound level at 2 uM measured after 1 hr. Type of data set: ADME, Microsome. The conditions noted are these: read-out: Stability. The method, boiled down:
(§4)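 Compound incubated with mouse, rat, dog or human liver microsomes at a starting concentration of 2 μM for 1 h. Percent of parent remaining unchanged determined.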
Background: Microsomes from liver hold many membrane-bound enzymes, among them those of drug oxidation.

In data set [9] the target is Neuronal acetylcholine receptor; alpha4/beta4 (Rattus norvegicus, UniProt P09483+P12392). In words: Displacement of [3H]epibatidine from rat alpha4beta4-nAChRs after 4 hrs by scintillation counting. The format is protein-complex assay. In short, it runs like this:
as §1

In data set [10] the test system is Mus musculus. In words: Antidepressant activity in mouse assessed as immobility time at 3 mg/kg, ip after 30 mins by mouse forced swim test. The arrangement: dose 3 mg/kg. The format is functional, organism-based. In short, it runs like this: as §3
In data set [11] the test system is Mus musculus. In words: Antidepressant activity in mouse assessed as immobility time at 10 mg/kg, ip after 30 mins by mouse forced swim test. The format is functional, organism-based. The arrangement: dose 10 mg/kg. In short, it runs like this: as §3
Data set [12] relates to Mus musculus. In words: Antidepressant activity in mouse assessed as immobility time at 3 to 30 mg/kg, po after 30 mins by mouse forced swim test. Type of data set: functional, organism-based. The method, boiled down:
as §3

Data set [13] is described as follows: Metabolic stability in human liver microsomes assessed as unchanged compound level at 2 uM measured after 1 hr. The format is ADME, Microsome. The note with it: read-out: Stability. In short, it runs like this:
as §4

Data set [14] concerns the target T1, Neuronal acetylcholine receptor; alpha4/beta2. In words: Antagonist activity at high sensitivity and low sensitivity alpha4beta2-nAChR expressed in human SH-EP1 cells assessed as inhibition of carbamylcholine-induced stimulation effect measured after 10 mins carbamylcholine challenge by 86Rb+ ion flux assay relative to control. Type of data set: functional, cell-based. The method, boiled down: (§5)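 Receptor inactivation measured by 86Rb+ efflux after 10 min pre-exposure to test ligand, followed by carbamylcholine challenge. Cells: SH-EP1 (human α4β2), SH-SY5Y (α3β4*), TE671/RD (α1β1γδ).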

Data set [15] concerns SH-SY5Y. In words: Antagonist activity at high sensitivity and low sensitivity alpha3beta4*-nAChR expressed in human SH-SY5Y cells assessed as inhibition of carbamylcholine-induced stimulation effect measured after 10 mins carbamylcholine challenge by 86Rb+ ion flux assay. Type of data set: functional, cell-based. In short, it runs like this:
as §5

Data set [16] in a line: Metabolic stability in dog liver microsomes assessed as unchanged compound level at 2 uM measured after 1 hr. Type of data set: ADME, Canis lupus familiaris, Microsome. The conditions noted are these: read-out: Stability. The method, boiled down:
as §4

Data set [17] has as its target Neuronal acetylcholine receptor; alpha4/beta2 (Rattus norvegicus, UniProt P09483+P12390). In words: Displacement of [3H]epibatidine from rat alpha4beta2-nAChRs after 4 hrs by scintillation counting. The format is protein-complex assay. In short, it runs like this:
as §1

The target in data set [18] is Neuronal acetylcholine receptor; alpha2/beta2 (Rattus norvegicus, UniProt P12389+P12390). In words: Displacement of [3H]epibatidine from rat alpha2beta2-nAChRs after 4 hrs by scintillation counting. Type of data set: protein-complex assay. The method, boiled down:
as §1

The next data set is filed under the species Rattus norvegicus. In words: Selectivity index, ratio of Ki for rat alpha3beta4 nAChR to Ki for rat alpha4beta2-nAChR. In short, it runs like this: as §1
Data set [19] deals with T2, Acetylcholine receptor; alpha1/beta1/delta/gamma (Homo sapiens). In words: Antagonist activity at high sensitivity and low sensitivity alpha1beta1gammadelta-nAChR expressed in human TE671/RD cells assessed as inhibition of carbamylcholine-induced stimulation effect measured after 10 mins carbamylcholine challenge by 86Rb+ ion flux assay. The format is functional, cell-based. In short, it runs like this:
as §5

A short description of data set [20]: Metabolic stability in rat liver microsomes assessed as unchanged compound level at 2 uM measured after 1 hr. Type of data set: ADME, Microsome. The conditions noted are these: read-out: Stability. In short, it runs like this:
as §4

Data set [21] has as its system SH-SY5Y. In words: Agonist activity at high sensitivity and low sensitivity alpha3beta4*-nAChR expressed in human SH-SY5Y cells by 86Rb+ ion flux assay. Type of data set: functional, cell-based.
Data set [22] concerns the target Neuronal acetylcholine receptor; alpha2/beta4 (Rattus norvegicus, UniProt P12389+P12392). In words: Displacement of [3H]epibatidine from rat alpha2beta4-nAChRs after 4 hrs by scintillation counting. Type of data set: protein-complex assay. The method, boiled down:
as §1

Data set [23] has as its target T1, Neuronal acetylcholine receptor; alpha4/beta2. In words: Antagonist activity at high sensitivity and low sensitivity alpha4beta2-nAChR expressed in human SH-EP1 cells assessed as inhibition of carbamylcholine-induced stimulation effect measured after 10 mins carbamylcholine challenge by 86Rb+ ion flux assay. Type of data set: functional, cell-based. The method, boiled down:
as §5

The target is the same in data set [24]. In words: Agonist activity at low sensitivity alpha4beta2-nAChR expressed in human SH-EP1 cells by 86Rb+ ion flux assay relative to carbamylcholine. Type of data set: functional, cell-based. In short, it runs like this: as §2
Data set [25] concerns Mus musculus. In words: Antidepressant-like effect in mouse assessed as behavioral changes at 5 to 10 mg/kg, ip dosed 15 mins before testing by SmartCube system. The format is functional, organism-based. The method, boiled down:
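SmartCube automated mouse behavioural profiling. Drug injected 15 min before the session, during which multiple challenges were presented; at least 12 mice per group. Video processed by computer vision to extract over 2000 measures (frequency and duration of states such as grooming and rearing), compared with vehicle signature.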

In data set [26] the target is T3, Soluble acetylcholine receptor (Aplysia californica, UniProt Q8WSF8).
T3 sequence (Q8WSF8 whole entry): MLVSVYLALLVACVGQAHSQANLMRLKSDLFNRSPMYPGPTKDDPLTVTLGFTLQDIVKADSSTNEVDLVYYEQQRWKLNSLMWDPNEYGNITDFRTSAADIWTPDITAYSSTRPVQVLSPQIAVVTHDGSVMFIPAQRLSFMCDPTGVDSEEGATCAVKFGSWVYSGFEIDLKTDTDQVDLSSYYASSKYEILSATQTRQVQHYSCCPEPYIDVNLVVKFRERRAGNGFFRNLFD
In words: Displacement of [3H]epibatidine from Aplysia californica AChBP. The method, boiled down:
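Competition against [3H]epibatidine at acetylcholine binding proteins (Ac- and Ct-AChBP), giving Ki values. Procedure follows the PDSP assay protocol book.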

Data set [27] in a line: Selectivity index, ratio of Ki for Aplysia californica AChBP to Ki for Lymnaea stagnalis AChBP.

Molecules are shown by their SMILES. Calls of active or inactive are those of the source. No cut-off for these calls is given here. Where only a bound is given, the exact number is not on record here.

Neuronal acetylcholine receptor; alpha4/beta4, sequence (P09483 whole entry): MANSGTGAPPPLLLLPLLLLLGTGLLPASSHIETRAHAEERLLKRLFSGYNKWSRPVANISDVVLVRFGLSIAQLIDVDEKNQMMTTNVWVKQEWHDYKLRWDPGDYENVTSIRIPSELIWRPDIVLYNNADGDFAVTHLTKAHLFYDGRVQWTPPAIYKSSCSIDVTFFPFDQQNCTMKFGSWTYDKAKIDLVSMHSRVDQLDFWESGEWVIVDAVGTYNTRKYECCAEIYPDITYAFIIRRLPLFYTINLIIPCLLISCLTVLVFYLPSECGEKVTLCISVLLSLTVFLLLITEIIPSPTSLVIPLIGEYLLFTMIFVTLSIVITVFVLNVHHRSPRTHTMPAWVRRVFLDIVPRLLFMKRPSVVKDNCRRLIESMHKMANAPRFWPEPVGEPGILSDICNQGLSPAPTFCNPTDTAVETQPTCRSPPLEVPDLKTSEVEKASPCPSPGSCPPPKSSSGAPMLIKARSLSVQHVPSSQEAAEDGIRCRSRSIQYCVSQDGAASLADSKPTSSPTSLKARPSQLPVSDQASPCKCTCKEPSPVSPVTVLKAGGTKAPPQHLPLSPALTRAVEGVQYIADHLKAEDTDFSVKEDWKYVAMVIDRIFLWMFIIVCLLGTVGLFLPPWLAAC
Neuronal acetylcholine receptor; alpha4/beta4, sequence (P12392 whole entry): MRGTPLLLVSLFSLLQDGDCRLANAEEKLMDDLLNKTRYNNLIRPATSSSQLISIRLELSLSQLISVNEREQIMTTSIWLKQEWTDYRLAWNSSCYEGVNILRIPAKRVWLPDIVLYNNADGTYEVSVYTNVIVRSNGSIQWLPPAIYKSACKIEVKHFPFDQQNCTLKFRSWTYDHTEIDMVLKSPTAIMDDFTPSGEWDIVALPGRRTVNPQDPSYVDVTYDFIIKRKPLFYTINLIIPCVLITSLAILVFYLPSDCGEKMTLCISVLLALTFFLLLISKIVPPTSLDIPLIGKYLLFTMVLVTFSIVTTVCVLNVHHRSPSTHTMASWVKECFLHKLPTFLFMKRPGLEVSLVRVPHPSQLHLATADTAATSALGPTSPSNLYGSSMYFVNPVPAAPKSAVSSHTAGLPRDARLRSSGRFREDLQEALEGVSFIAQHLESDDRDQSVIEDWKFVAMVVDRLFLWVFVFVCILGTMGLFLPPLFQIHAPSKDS
Neuronal acetylcholine receptor; alpha4/beta2 (Rattus norvegicus, UniProt P09483+P12390), sequence (P09483 whole entry): as the sequence (P09483 whole entry) above
Neuronal acetylcholine receptor; alpha4/beta2 (Rattus norvegicus, UniProt P09483+P12390), sequence (P12390 whole entry): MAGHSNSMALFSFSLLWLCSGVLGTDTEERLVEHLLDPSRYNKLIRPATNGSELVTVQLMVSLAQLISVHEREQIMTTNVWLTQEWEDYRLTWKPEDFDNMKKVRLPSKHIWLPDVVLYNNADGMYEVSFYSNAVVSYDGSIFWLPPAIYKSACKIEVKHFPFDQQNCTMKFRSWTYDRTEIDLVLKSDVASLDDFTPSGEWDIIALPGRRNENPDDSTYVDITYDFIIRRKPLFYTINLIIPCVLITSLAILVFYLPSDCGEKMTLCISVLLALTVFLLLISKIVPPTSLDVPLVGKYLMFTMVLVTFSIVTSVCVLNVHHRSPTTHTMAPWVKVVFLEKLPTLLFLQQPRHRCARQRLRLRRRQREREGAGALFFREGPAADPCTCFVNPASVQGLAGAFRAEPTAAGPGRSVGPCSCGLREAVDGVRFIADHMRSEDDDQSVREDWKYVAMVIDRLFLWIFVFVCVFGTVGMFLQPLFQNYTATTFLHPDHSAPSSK
Neuronal acetylcholine receptor; alpha2/beta2, sequence (P12389 whole entry): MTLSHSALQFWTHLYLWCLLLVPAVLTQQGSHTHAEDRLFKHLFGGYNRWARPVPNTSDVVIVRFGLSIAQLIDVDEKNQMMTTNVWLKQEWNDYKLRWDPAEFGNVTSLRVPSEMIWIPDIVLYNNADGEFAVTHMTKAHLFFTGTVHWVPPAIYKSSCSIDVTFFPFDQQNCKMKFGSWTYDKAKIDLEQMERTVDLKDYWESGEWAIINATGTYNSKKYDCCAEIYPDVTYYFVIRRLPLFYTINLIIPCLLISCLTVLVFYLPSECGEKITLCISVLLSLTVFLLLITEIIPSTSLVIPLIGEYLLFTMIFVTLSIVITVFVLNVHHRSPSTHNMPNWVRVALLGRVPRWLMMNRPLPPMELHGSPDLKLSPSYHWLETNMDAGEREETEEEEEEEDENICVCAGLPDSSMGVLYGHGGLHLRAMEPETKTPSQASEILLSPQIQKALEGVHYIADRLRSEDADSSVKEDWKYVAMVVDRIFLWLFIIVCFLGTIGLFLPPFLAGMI
Neuronal acetylcholine receptor; alpha2/beta2, sequence (P12390 whole entry): as the sequence (P12390 whole entry) above
Neuronal acetylcholine receptor; alpha2/beta4, sequence (P12389 whole entry): as the sequence (P12389 whole entry) above
Neuronal acetylcholine receptor; alpha2/beta4, sequence (P12392 whole entry): as the sequence (P12392 whole entry) above
Neuronal acetylcholine receptor; alpha3/beta2, sequence (P04757 whole entry): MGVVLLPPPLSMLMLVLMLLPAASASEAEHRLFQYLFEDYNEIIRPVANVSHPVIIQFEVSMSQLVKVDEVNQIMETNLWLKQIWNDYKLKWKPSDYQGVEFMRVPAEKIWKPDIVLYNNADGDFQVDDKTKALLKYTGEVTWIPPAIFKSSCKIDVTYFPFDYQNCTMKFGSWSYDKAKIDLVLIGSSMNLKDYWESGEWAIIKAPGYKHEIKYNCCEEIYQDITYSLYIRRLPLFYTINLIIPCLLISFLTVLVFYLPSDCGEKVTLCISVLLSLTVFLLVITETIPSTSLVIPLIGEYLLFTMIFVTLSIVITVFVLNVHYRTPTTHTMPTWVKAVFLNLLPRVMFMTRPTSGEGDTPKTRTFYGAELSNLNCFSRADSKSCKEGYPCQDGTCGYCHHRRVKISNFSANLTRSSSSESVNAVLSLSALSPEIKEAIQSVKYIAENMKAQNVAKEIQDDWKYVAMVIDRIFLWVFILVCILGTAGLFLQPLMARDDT
Neuronal acetylcholine receptor; alpha3/beta2, sequence (P12390 whole entry): as the sequence (P12390 whole entry) above
Neuronal acetylcholine receptor; alpha3/beta4, sequence (P04757 whole entry): as the sequence (P04757 whole entry) above
Neuronal acetylcholine receptor; alpha3/beta4, sequence (P12392 whole entry): as the sequence (P12392 whole entry) above
T1 sequence (P17787 whole entry): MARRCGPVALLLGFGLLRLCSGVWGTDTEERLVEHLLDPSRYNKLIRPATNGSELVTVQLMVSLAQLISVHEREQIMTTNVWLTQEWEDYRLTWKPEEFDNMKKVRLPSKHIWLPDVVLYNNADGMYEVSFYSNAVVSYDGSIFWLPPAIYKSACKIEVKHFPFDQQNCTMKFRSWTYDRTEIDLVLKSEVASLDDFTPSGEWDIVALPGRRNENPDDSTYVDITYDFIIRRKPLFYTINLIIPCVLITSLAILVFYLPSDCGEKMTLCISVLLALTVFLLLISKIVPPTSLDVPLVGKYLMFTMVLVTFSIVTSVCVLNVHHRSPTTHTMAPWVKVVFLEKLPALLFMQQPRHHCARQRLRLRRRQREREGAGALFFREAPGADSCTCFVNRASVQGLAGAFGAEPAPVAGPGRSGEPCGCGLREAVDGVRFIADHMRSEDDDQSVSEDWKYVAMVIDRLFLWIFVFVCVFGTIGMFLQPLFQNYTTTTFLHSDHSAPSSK
T1 sequence (P43681 whole entry): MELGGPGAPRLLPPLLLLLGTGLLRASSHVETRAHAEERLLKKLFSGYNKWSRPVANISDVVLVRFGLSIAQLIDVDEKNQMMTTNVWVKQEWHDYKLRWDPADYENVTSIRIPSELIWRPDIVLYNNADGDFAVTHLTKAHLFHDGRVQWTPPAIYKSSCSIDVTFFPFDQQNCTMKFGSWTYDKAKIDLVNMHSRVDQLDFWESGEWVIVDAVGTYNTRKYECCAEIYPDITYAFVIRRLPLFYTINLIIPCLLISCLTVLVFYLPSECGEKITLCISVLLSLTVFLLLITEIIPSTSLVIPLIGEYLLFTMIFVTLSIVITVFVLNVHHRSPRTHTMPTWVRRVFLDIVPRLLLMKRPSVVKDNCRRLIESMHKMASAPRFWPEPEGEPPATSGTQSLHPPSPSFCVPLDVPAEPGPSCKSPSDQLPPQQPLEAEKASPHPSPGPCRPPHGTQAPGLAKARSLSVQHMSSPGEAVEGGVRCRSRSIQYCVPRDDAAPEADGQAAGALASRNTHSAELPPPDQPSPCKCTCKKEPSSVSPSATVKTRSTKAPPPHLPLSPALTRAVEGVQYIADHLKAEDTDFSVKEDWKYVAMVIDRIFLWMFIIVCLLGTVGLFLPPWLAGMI

As to `FCC[C@H]1C[C@@H]1c1cncc(OC[C@@H]2CCN2)c1`, the inhibitory constant (Ki) in data set [1] was determined as 0.0009 µM; in [4], 0.0061 µM; in [7], 3.22 µM; in data set [9], 0.0391 µM; in [17], 0.0002 µM; in data set [18], 0.0004 µM. In [22], this compound had a Ki of 0.138 µM. For the same compound, the Efficacy in data set [2] is 76%; in [14], 81%. The same compound came in with a half-maximal effective concentration (EC50) in data set [3] of 0.0113 µM. Besides, the outcome (in data set [5]; in the data set with SH-SY5Y [21]; in data set [24]) was inactive. Besides, the result in the data set on Mus musculus [6], with Mus musculus [10], in the data set on Mus musculus [11], with Mus musculus [12] and in the data set with Mus musculus [25] was Active. Moreover, the remaining at 1 h, 2 µM in data set [8], in data set [13], in data set [16] and in data set [20] was at least 98% throughout. Also, the inhibition entry (in the data set with SH-SY5Y [15]; in [19]) was “inactive” in each case. Besides, the Ratio Ki in the data set filed under Rattus norvegicus is above 16000. For the same compound, the 50% inhibitory concentration (IC50) in data set [23] was found to be 0.0102 µM.

As to `CC[C@H]1C[C@@H]1c1cncc(OC[C@@H]2CCN2)c1`, the Ki is 0.0012 µM in [1]; 0.0103 µM in [4]; 0.852 µM in [7]; 0.0148 µM in data set [9]; 0.0004 µM in data set [17]; 0.0004 µM in data set [18]. The compound also showed a Ki in [22] of 0.0418 µM. Moreover, the Efficacy in [2] was 68%; in data set [14], 87%. The same compound had an EC50 in data set [3] of 0.0191 µM. The result (in data set [5]; in the data set with Mus musculus [10]; with Mus musculus [11]; with SH-SY5Y [21]; in [24]) was inactive. Besides, the inhibition result (in the data set with SH-SY5Y [15]; in data set [19]) was “inactive” in each case. In [23], the half-maximal inhibitory concentration (IC50) came out at 0.0222 µM. Further, the result in the data set with Mus musculus [25] was Active.

Turning to `OCC[C@H]1C[C@@H]1c1cncc(OC[C@@H]2CCN2)c1`, the inhibitory constant (Ki) in data set [26] was 0.979 µM. In [27], the Ratio Ki worked out at 80. The outcome in the data set on Mus musculus [25] was Active.

Consider `FC(F)C[C@H]1C[C@@H]1c1cncc(OC[C@@H]2CCN2)c1`, for which the inhibition constant (Ki) in data set [1] is 0.0008 µM; in data set [4] it was 0.0069 µM; in data set [7], 1.98 µM; in [9], 0.023 µM; in [17] it was 0.0001 µM; in data set [18], 0.0003 µM. In [22], this compound displayed a Ki of 0.0854 µM. The figures for the Efficacy in data set [2] and in data set [14] were 75% and 86%, respectively. For the same compound, the concentration for a half-maximal effect (EC50) in data set [3] amounted to 0.0088 µM. The result (in data set [5]; with Mus musculus [10]; with Mus musculus [11]; in the data set with SH-SY5Y [21]; in data set [24]) was inactive. The inhibition result (in the data set on SH-SY5Y [15]; in data set [19]) was “inactive” throughout. Besides, the Ratio Ki in the data set listed under Rattus norvegicus is above 16000. Besides, in [23], the IC50 was found to be 0.0086 µM. For the same compound, the result with Mus musculus [25] was Active.

Turning to `CN1CCC[C@H]1c1cccnc1` [NICOTINE], in data set [26], the inhibition constant (Ki) came out at 0.598 µM.

In [26], `CNC(=O)OCC[C@H]1C[C@@H]1c1cncc(OC[C@@H]2CCN2)c1` gave a Ki of 1.93 µM. Further, in [27], the Ratio Ki was 80. Further, in the data set on Mus musculus [25], the result was Active.

For orientation: Ki means the equilibrium dissociation constant of an inhibitor or competing ligand from its target. A low value points to a stronger hold on the target. As usually defined, the EC50 is the midpoint of the concentration-response curve. What is called IC50 is the concentration needed to halve the response being measured.
